In ChEMBL document CHEMBL1121836, “Effect of structural change on acute toxicity and antiinflammatory activity in a series of imidazothiazoles and thiazolobenzimidazoles” (J Med Chem, 1981):
Several values for one entry are separate records, joined by “and”; a condition that tells them apart may be missing. Equal entries are not always repeated.

What was measured:
Rattus norvegicus [1] = assay: Compound was evaluated in the developed adjuvant arthritis assay at a dose of 3 mg/kg for the percent reduction of carrageenan induced edema (LHF) on 22nd day; format: functional
Summary of the method: (§1)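 Rats received 0.1 mL heat-killed Mycobacterium tuberculosis suspension (3.5 mg/mL) into the left hind footpad on day 1. On day 20, animals with developed arthritis (all four paws swollen, tail and ears involved) were used. Oral gavage in 0.25% methylcellulose (0.005 mL/g) on days 20 and 22. Hind paw volumes were recorded daily on days 20–23. Mean group volume is expressed as percent change from day 20.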

Mus musculus [2] = assay: Percent analgesia in phenylquinone writhing assay at 3 mg/kg; format: functional
Summary of the method: (§2)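 Groups of 10 male mice were dosed orally with compound dissolved or suspended in 0.25% methylcellulose (0.25 mL per mouse). After the designated interval they were challenged ip with 0.25 mL of 0.02% phenylquinone in aqueous ethanol (95:5). Read-out is the percentage of mice protected from writhing.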

Rattus norvegicus [3] = assay: Compound was evaluated in the developed adjuvant arthritis assay at a dose of 3 mg/kg for the percent reduction of carrageenan induced edema (LHF) on 23rd day; format: functional; summary of the method: as §1
[4] = Compound was evaluated for the toxicity in mice; format: organism-based; conditions: mouse, in vivo
Mus musculus [5] = assay: Compound was evaluated for the percent reduction of carrageenan induced edema in mice at dose of 3.0 mg/kg; format: functional
[6] = Lethal dose evaluated in NPP assay; format: toxicity, organism-based; conditions: mouse, in vivo
Rattus norvegicus [7] = assay: Compound was evaluated in the developed adjuvant arthritis assay at a dose of 1 mg/kg for the percent reduction of carrageenan induced edema (LHF) on 22nd day; format: functional; summary of the method: as §1
Mus musculus [8] = species: Mus musculus; assay: (§3) Neurotoxic dose that causes minimal recognizable neurotoxicity in 50% of animals tested; format: functional
Summary of the method: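 Mice dosed orally or intraperitoneally; neurotoxicity scored on five end points, including a positional sense test in which a hind leg lowered over a table edge should be quickly lifted back to a normal position. NTD50 is the dose giving minimal recognizable neurotoxicity in 50% of animals tested.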

Rattus norvegicus [9] = species: Rattus norvegicus; assay: Ulcerogenic dose that produced gastric lesions, ulcers and/or hemorrhage in 50% of the animals tested; format: functional, Stomach
Summary of the method: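 Ten male Sprague–Dawley rats (ca. 160 g) were fasted 24 h with water available, then dosed po with compound or vehicle. At 4 h they were killed with CO2, and stomachs were opened along the greater curvature. A nonbiased observer scored ulcers, pitting or hemorrhagic spots. UD50 (lesions in 50% of animals) was determined by Litchfield–Wilcoxon.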

Mus musculus [10] = species: Mus musculus; assay: Dose giving one-half of average maximal [40%] response in phenylquinone writhing assay; format: functional
Mus musculus [11] = assay: Percent analgesia in phenylquinone writhing assay at 0.3 mg/kg; format: functional; summary of the method: as §2
Rattus norvegicus [12] = assay: Compound was evaluated in the developed adjuvant arthritis assay at a dose of 3 mg/kg for the percent reduction of carrageenan induced edema (LHF) on 21st day; format: functional; summary of the method: as §1
Rattus norvegicus [13] = assay: Compound was evaluated in the developed adjuvant arthritis assay at a dose of 1 mg/kg for the percent reduction of carrageenan induced edema (LHF) on 23rd day; format: functional; summary of the method: as §1
Rattus norvegicus [14] = assay: Compound was evaluated in the developed adjuvant arthritis assay at a dose of 1 mg/kg for the percent reduction of carrageenan induced edema (LHF) on 21nd day; format: functional; summary of the method: as §1
Rattus norvegicus [15] = assay: Compound was evaluated in the developed adjuvant arthritis assay at a dose of 0.3 mg/kg for the percent reduction of carrageenan induced edema (LHF) on 22nd day; format: functional; summary of the method: as §1
Mus musculus [16] = assay: Compound was evaluated for the percent reduction of carrageenan induced edema in mice at dose of 1.0 mg/kg; format: functional
Mus musculus [17] = assay: Compound was evaluated for the percent reduction of carrageenan induced edema in mice at dose of 0.3 mg/kg; format: functional
Rattus norvegicus [18] = assay: Compound was evaluated in the developed adjuvant arthritis assay at a dose of 0.3 mg/kg for the percent reduction of carrageenan induced edema (LHF) on 23rd day; format: functional; summary of the method: as §1
Mus musculus [19] = species: Mus musculus; assay: Dose giving one-half of average maximal [40%] response in carrageenan assay; format: functional
Mus musculus [20] = assay: Percent analgesia in phenylquinone writhing assay at 1 mg/kg; format: functional; summary of the method: as §2
Mus musculus [21] = assay: Compound was evaluated for the percent reduction of carrageenan induced edema in mice at dose of 200 mg/kg; format: functional
Mus musculus [22] = assay: Compound was evaluated for the percent reduction of carrageenan induced edema in mice at dose of 50 mg/kg; format: functional
Mus musculus [23] = assay: Compound was evaluated for the percent reduction of carrageenan induced edema in mice at dose of 100 mg/kg; format: functional
Mus musculus [24] = assay: Compound was evaluated for the percent reduction of carrageenan induced edema in mice at dose of 10 mg/kg; format: functional
Mus musculus [25] = assay: Compound was evaluated for the percent reduction of carrageenan induced edema in mice at dose of 30 mg/kg; format: functional
Mus musculus [26] = assay: Compound was evaluated for the percent reduction of carrageenan induced edema in mice at dose of 40 mg/kg; format: functional
Mus musculus [27] = assay: Compound was evaluated for the percent reduction of carrageenan induced edema in mice at dose of 25 mg/kg; format: functional
Mus musculus [28] = assay: Compound was evaluated for the percent reduction of carrageenan induced edema in mice at dose of 1 mg/kg; format: functional
[29] = as §3; format: toxicity, organism-based; conditions: mouse, in vivo; read-out: NTD50
Summary of the method: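 NTD50 in mice is the oral or intraperitoneal dose causing minimal recognizable neurotoxicity in 50% of animals, judged by five end points, including a positional sense test (hind leg lowered over a table edge should be lifted back).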

Mus musculus [30] = assay: Percent analgesia in phenylquinone writhing assay at 30 mg/kg; format: functional; summary of the method: as §2
Mus musculus [31] = assay: Percent analgesia in phenylquinone writhing assay at 100 mg/kg; format: functional; summary of the method: as §2
Mus musculus [32] = assay: Percent analgesia in phenylquinone writhing assay at 300 mg/kg; format: functional; summary of the method: as §2
Rattus norvegicus [33] = assay: Compound was evaluated in the developed adjuvant arthritis assay at a dose of 30 mg/kg for the percent reduction of carrageenan induced edema (LHF) on 23rd day; format: functional; summary of the method: as §1
Rattus norvegicus [34] = assay: Compound was evaluated in the developed adjuvant arthritis assay at a dose of 30 mg/kg for the percent reduction of carrageenan induced edema (LHF) on 21st day; format: functional; summary of the method: as §1
Mus musculus [35] = assay: Compound was evaluated for the percent reduction of carrageenan induced edema in mice at dose of 3 mg/kg; format: functional
Rattus norvegicus [36] = assay: Compound was evaluated in the developed adjuvant arthritis assay at a dose of 300 mg/kg for the percent reduction of carrageenan induced edema (LHF) on 21st day; format: functional; summary of the method: as §1
Rattus norvegicus [37] = assay: Compound was evaluated in the developed adjuvant arthritis assay at a dose of 300 mg/kg for the percent reduction of carrageenan induced edema (LHF) on 22nd day; format: functional; summary of the method: as §1
Rattus norvegicus [38] = assay: Compound was evaluated in the developed adjuvant arthritis assay at a dose of 100 mg/kg for the percent reduction of carrageenan induced edema (LHF) on 21st day; format: functional; summary of the method: as §1
Rattus norvegicus [39] = assay: Compound was evaluated in the developed adjuvant arthritis assay at a dose of 100 mg/kg for the percent reduction of carrageenan induced edema (LHF) on 22nd day; format: functional; summary of the method: as §1
Rattus norvegicus [40] = assay: Compound was evaluated in the developed adjuvant arthritis assay at a dose of 100 mg/kg for the percent reduction of carrageenan induced edema (LHF) on 23rd day; format: functional; summary of the method: as §1
Rattus norvegicus [41] = assay: Compound was evaluated in the developed adjuvant arthritis assay at a dose of 300 mg/kg for the percent reduction of carrageenan induced edema (LHF) on 23rd day; format: functional; summary of the method: as §1
Rattus norvegicus [42] = assay: Compound was evaluated in the developed adjuvant arthritis assay at a dose of 30 mg/kg for the percent reduction of carrageenan induced edema (LHF) on 22nd day; format: functional; summary of the method: as §1
Mus musculus [43] = assay: Percent analgesia in phenylquinone writhing assay at 10 mg/kg; format: functional; summary of the method: as §2

## COc1ccc2c(c1)c(CC(=O)O)c(C)n2C(=O)c1ccc(Cl)cc1 [INDOMETHACIN]
Rattus norvegicus [1]
  Reduction: 25%
Mus musculus [2]
  Analgesia: 70%
Rattus norvegicus [3]
  Reduction: 35%
[4]
  LD50: 160 mg/kg
Mus musculus [5]
  Reduction: 39%
[6]
  LD50: 160 mg/kg
Rattus norvegicus [7]
  Reduction: 29%
Mus musculus [8]
  NTD50: 110 mg/kg
Rattus norvegicus [9]
  UD50: 6 mg/kg
Mus musculus [10]
  ED50: 1 mg/kg
Mus musculus [11]
  Analgesia: 20%
Rattus norvegicus [12]
  Reduction: 17%
Rattus norvegicus [13]
  Reduction: 29%
Rattus norvegicus [14]
  Reduction: 21%
Rattus norvegicus [15]
  Reduction: 21%
Mus musculus [16]
  Reduction: 22%
Mus musculus [17]
  Reduction: 11%
Rattus norvegicus [18]
  Reduction: 13% and 19%
Mus musculus [19]
  ED50: 1 mg/kg
Mus musculus [20]
  Analgesia: 60%

## CS(=O)(=O)CC1=CSC2=NCCN12
Mus musculus [21]
  Reduction: 11%

## CCOC(=O)C1=C(C)N2CCN=C2S1
[4]
  LD50: 180 mg/kg
Mus musculus [22]
  Reduction: 2%

## O=S(=O)(C1=C(c2ccccc2)N2CCN=C2S1)c1ccccc1
Mus musculus [23]
  Reduction: 15%
Mus musculus [24]
  Reduction: 10%
Mus musculus [25]
  Reduction: 6%

## CC1=C(C(=O)Nc2c(Br)cccc2Br)SC2=NCCN21
[4]
  LD50: 40 mg/kg
Mus musculus [25]
  Reduction: 0%

## CC1=C(C(=O)Nc2c(Cl)cccc2Cl)SC2=NCCN21
[4]
  LD50: 60 mg/kg

## CC1=C(C(=O)Nc2c(C)cc(C)cc2C)SC2=NC(C)(C)CN21
[4]
  LD50: 60 mg/kg
Mus musculus [26]
  Reduction: 3%

## CC1=CSC2=NC3CCCCC3N12 (cis isomer)
[4]
  LD50: 20 mg/kg
Mus musculus [27]
  Reduction: 57%
Mus musculus [28]
  Reduction: 15%
Mus musculus [22]
  Reduction: 80%

## CC(=O)Oc1ccccc1C(=O)O [ASPIRIN]
[29]
  TD50: 200 mg/kg
Rattus norvegicus [9]
  UD50: 27 mg/kg
Mus musculus [10]
  ED50: 85 mg/kg
Mus musculus [30]
  Analgesia: 20%
Mus musculus [31]
  Analgesia: 60%
Mus musculus [19]
  ED50: 70 mg/kg
Mus musculus [32]
  Analgesia: 90%

## CC1=C(C(=O)Nc2c(C)cc(C)cc2C)SC2=NC(C)CN21 (configuration not stated)
[4]
  LD50: 400 mg/kg
Mus musculus [21]
  Reduction: 24%

## CS(=O)(=O)C1=C(c2ccccc2)N2CCN=C2S1
Rattus norvegicus [33]
  Reduction: 7%
Rattus norvegicus [34]
  Reduction: 10%
Mus musculus [35]
  Reduction: 15%
[4]
  LD50: > 300 mg/kg
[6]
  LD50: > 1000 mg/kg
Rattus norvegicus [36]
  Reduction: 10%
Mus musculus [8]
  NTD50: 690 mg/kg
Rattus norvegicus [37]
  Reduction: 19%
Rattus norvegicus [9]
  UD50: >100 mg/kg
Rattus norvegicus [38]
  Reduction: 11%
Mus musculus [10]
  ED50: 30 mg/kg
Mus musculus [23]
  Reduction: 30%
Mus musculus [30]
  Analgesia: 60%
Rattus norvegicus [39]
  Reduction: 26%
Rattus norvegicus [40]
  Reduction: 16%
Mus musculus [24]
  Reduction: 33%
Rattus norvegicus [41]
  Reduction: 17%
Mus musculus [25]
  Reduction: 26%
Mus musculus [31]
  Analgesia: 90%
Rattus norvegicus [42]
  Reduction: 15%
Mus musculus [43]
  Analgesia: 10%
Mus musculus [21]
  Reduction: 43%
Mus musculus [19]
  ED50: 30 mg/kg

## CC1(C)CN2C(c3ccccc3)=CSC2=N1
[4]
  LD50: 60 mg/kg
Mus musculus [26]
  Reduction: 0%

## CC1(C)CN2C(CS(=O)(=O)c3ccccc3)=CSC2=N1
Mus musculus [21]
  Reduction: 5%

## CC(C)(C)C1=CSC2=NC3CCCCC3N12 (configuration not stated)
[4]
  LD50: 20 mg/kg

## CCOC(=O)C1(O)CSC2=NC3CCCCC3N21 (configuration not stated)
Mus musculus [21]
  Reduction: 3%
